Where only a bound is given, the exact number is not on record here.

Consider 3 compounds from ChEMBL document CHEMBL1909548, “Ligustrazine derivatives. Part 5: design, synthesis and biological evaluation of novel ligustrazinyloxy-cinnamic acid derivatives as potent cardiovascular agents” (Eur J Med Chem, 2011).

Assay [1] concerns ECV-304. As to the kind of experiment: Protection against H2O2-induced toxicity in human ECV304 cells assessed as proliferation rate pretreated for 24 hrs before H2O2 challenge measured after 12 hrs by MTT assay. It counts as functional, cell-based. In outline: (§1)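 ECV-304 cells were seeded at 6×10³/well and grown to confluence. Cells were pretreated 24 h with compound in DMSO (final ≤0.05%), then given H2O2 (150) for 12 h at 37 °C, 5% CO2. MTT (5 mg/mL) was added for 4 h, formazan dissolved in DMSO, and A570 read. Proliferation rate = [OD(compd)−OD(H2O2)]/[OD(control)−OD(H2O2)]×100%. EC50 was calculated from proliferation rates by formula.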
In general terms: Formazan colour is commonly taken as a measure of viable cells.

The subject of assay [2] is ECV-304. Description: Protection against H2O2-induced toxicity in human ECV304 cells assessed as proliferation rate at 12.5 uM pretreated for 24 hrs before H2O2 challenge measured after 12 hrs by MTT assay. The class given is functional. The conditions noted are these: read-out: Activity. The essentials: as §1
Assay [3] has as its system ECV-304. Description: Protection against H2O2-induced toxicity in human ECV304 cells assessed as proliferation rate at 25 uM pretreated for 24 hrs before H2O2 challenge measured after 12 hrs by MTT assay. It counts as functional. The note with it: read-out: Activity. The essentials: as §1
A short description of assay [4]: Antiplatelet activity in rabbit platelet rich plasma assessed as inhibition rate of ADP-induced platelet aggregation at 400 uM after 5 mins by aggregometry. The class given is functional. The conditions noted are these: Oryctolagus cuniculus. The essentials: (§2)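 Rabbit platelet-rich plasma obtained by centrifuging blood at 1000 rpm for 5 min. Platelet-poor plasma (3000 rpm, 15 min) served as the reference. Platelets were adjusted to 3×10¹¹/L. PRP was mixed with compound at final levels 400, 200, 100 or 50 and incubated at 37 °C for 5 min before aggregation was read. IC50 was derived by linear regression.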

Assay [5] deals with ECV-304. As to the kind of experiment: Protection against H2O2-induced toxicity in human ECV304 cells assessed as proliferation rate at 50 uM pretreated for 24 hrs before H2O2 challenge measured after 12 hrs by MTT assay. It counts as functional. The note with it: read-out: Activity. The essentials:
as §1

For assay [6], the system named is ECV-304. As to the kind of experiment: Protection against H2O2-induced toxicity in human ECV304 cells assessed as proliferation rate at 100 uM pretreated for 24 hrs before H2O2 challenge measured after 12 hrs by MTT assay. It counts as functional. The note with it: read-out: Activity. In outline: as §1
Assay [7] in a line: Antiplatelet activity in rabbit platelet rich plasma assessed as inhibition rate of ADP-induced platelet aggregation at 50 uM after 5 mins by aggregometry. The class given is functional. The note with it: Oryctolagus cuniculus. In outline:
as §2

Assay [8] in a line: Antiplatelet activity in rabbit platelet rich plasma assessed as inhibition rate of ADP-induced platelet aggregation at 200 uM after 5 mins by aggregometry. It counts as functional. The conditions noted are these: Oryctolagus cuniculus. In outline:
as §2

Assay [9] is described as follows: Antiplatelet activity in rabbit platelet rich plasma assessed as inhibition of ADP-induced platelet aggregation after 5 mins by aggregometry. The conditions noted are these: Oryctolagus cuniculus. It counts as functional. In outline:
as §2

Assay [10] is described as follows: Antiplatelet activity in rabbit platelet rich plasma assessed as inhibition rate of ADP-induced platelet aggregation at 100 uM after 5 mins by aggregometry. The class given is functional. The conditions noted are these: Oryctolagus cuniculus. In outline:
as §2

In assay [11] the test system is ECV-304. Description: Ratio of Ligustrazine EC50 to compound EC50 for protection against H2O2-induced toxicity in human ECV304 cells pretreated for 24 hrs before H2O2 challenge measured after 12 hrs by MTT assay.

One may read the EC50 as the concentration at which the effect is half-maximal. What is called inhibition is how much of the control response was suppressed. The IC50 is the concentration at which inhibition is half-maximal. Take `CCOC(=O)/C=C/c1ccc(OCc2nc(C)c(C)nc2C)cc1`: in the assay with ECV-304 [1], the EC50 is 206 µM. Moreover, the growth at 12.5 µM in the assay on ECV-304 [2] was -1.79%. Also, in the assay with ECV-304 [3], the growth at 25 µM was -10.8%. For the same compound, the inhibition at 400 µM in [4] was 22.7%. In the assay with ECV-304 [5], the growth at 50 µM is -6.36%. Also, in the assay on ECV-304 [6], the growth at 100 µM was -7.56%. For the same compound, the inhibition at 50 µM in assay [7] worked out at 9.8%. In [8], the inhibition at 200 µM turned out to be 15.5%. In assay [9], the IC50 is above 2000 µM. Further, in assay [10], the inhibition at 100 µM amounted to 11.9%.
In the case of `Cc1nc(C)c(COc2ccc(/C=C/C(=O)O)cc2)nc1C`, in the assay on ECV-304 [1], the EC50 is 86 µM. For the same compound, the growth at 12.5 µM in the assay on ECV-304 [2] was -55%. Moreover, the growth at 25 µM in the assay on ECV-304 [3] was found to be 2.01%. The inhibition at 400 µM in [4] was found to be 27.6%. In the assay with ECV-304 [5], the growth at 50 µM turned out to be 90.4%. Besides, the growth at 100 µM in the assay on ECV-304 [6] came out at 46.6%. Moreover, the inhibition at 50 µM in assay [7] came to 18.8%. The inhibition at 200 µM in [8] worked out at 29%. The IC50 in assay [9] was 1400 µM. Besides, the inhibition at 100 µM in assay [10] came out at 13.4%.
As to `Cc1nc(C)c(COc2cccc(/C=C/C(=O)O)c2)nc1C`, in the assay with ECV-304 [1], the EC50 came out at 20 µM. Moreover, the growth at 12.5 µM in the assay on ECV-304 [2] was 306%. For the same compound, in the assay with ECV-304 [3], the growth at 25 µM amounted to 378%. For the same compound, the inhibition at 400 µM in assay [4] stood at 60.8%. Also, the growth at 50 µM in the assay on ECV-304 [5] is 473%. Further, the growth at 100 µM in the assay on ECV-304 [6] was 175%. Further, the inhibition at 50 µM in [7] came out at 30%. For the same compound, in the assay with ECV-304 [11], the “EC50 ratio (TMP/compound)” value stood at 30. The inhibition at 200 µM in [8] is 57.2%. The IC50 in [9] was found to be 161 µM. Further, the inhibition at 100 µM in assay [10] was 46.6%.
